Measurements reported in ChEMBL document CHEMBL1148476, “3-(4-Aroyl-1-methyl-1H-2-pyrrolyl)-N-hydroxy-2-propenamides as a new class of synthetic histone deacetylase inhibitors. 2. Effect of pyrrole-C2 and/or -C4 substitutions on biological activity” (J Med Chem, 2004).
pIC50: −log10 of the molar value. Activity calls are given as the source filed them. No cut-off for these calls is given here. Non-standard residues stand in square brackets, D forms with d. Residues, ends and D or L forms follow the SMILES beside them. ξ: configuration not given here. Aoe(9ξ) = N[C@@H](CCCCCC(=O)C1CO1)C(=O)O; dPip = O=C(O)[C@H]1CCCCN1

How the values were obtained:
Histone deacetylase HD2 [1] = target: T1, Histone deacetylase HD2 (Zea mays, UniProt Q94F81); experiment: Concentration required for inhibition of histone deacetylase HD2 in vitro.
T1 sequence (Q94F81 whole entry): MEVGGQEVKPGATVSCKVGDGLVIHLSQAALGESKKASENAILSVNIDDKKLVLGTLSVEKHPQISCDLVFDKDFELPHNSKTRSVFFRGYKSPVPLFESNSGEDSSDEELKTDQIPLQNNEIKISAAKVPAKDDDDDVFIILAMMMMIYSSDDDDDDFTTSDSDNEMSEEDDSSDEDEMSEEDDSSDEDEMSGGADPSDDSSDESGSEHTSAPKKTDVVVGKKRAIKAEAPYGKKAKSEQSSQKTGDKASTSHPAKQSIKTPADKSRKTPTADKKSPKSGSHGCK

Histone deacetylase HD2 [2] = target: T1, Histone deacetylase HD2; experiment: (§1) Inhibitory concentration against histone deacetylase HD2 enzyme.
In short: (§2)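 Maize HD2, purified by anion exchange, heparin/histone affinity and size exclusion chromatography, incubated 30 min at 30 °C with [3H]acetate-prelabeled chicken reticulocyte core histones (1 mg/mL). Stopped with HCl/acetate and extracted into ethyl acetate. Released [3H]acetic acid in the upper phase was counted by liquid scintillation. Compounds started at 40 µM and active ones were diluted further. Blank solvents served as negative controls. IC50 values are from triple determinations.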

[3] = target: T2, Histone deacetylase HD2 (Zea mays) (UniProt Q94F81); experiment: Ability to inhibit maize histone deacetylase enzyme in vitro using [3H]acetate-prelabeled chicken reticulocyte histones at 20.8 uM; in short: as §2
T2 sequence (whole entry): T1 sequence (Q94F81 whole entry)

[4] = target: T2, Histone deacetylase HD2 (Zea mays); experiment: Ability to inhibit maize histone deacetylase enzyme in vitro using [3H]acetate-prelabeled chicken reticulocyte histones at 28 uM; in short: as §2
[5] = target: T2, Histone deacetylase HD2 (Zea mays); experiment: Ability to inhibit maize histone deacetylase enzyme in vitro using [3H]acetate-prelabeled chicken reticulocyte histones at 29.8 uM; in short: as §2
[6] = target: T2, Histone deacetylase HD2 (Zea mays); experiment: Ability to inhibit maize histone deacetylase enzyme in vitro using [3H]acetate-prelabeled chicken reticulocyte histones at 26 uM; in short: as §2
[7] = target: T2, Histone deacetylase HD2 (Zea mays); experiment: Ability to inhibit maize histone deacetylase enzyme in vitro using [3H]acetate-prelabeled chicken reticulocyte histones at 27 uM; in short: as §2
[8] = target: T2, Histone deacetylase HD2 (Zea mays); experiment: Ability to inhibit maize histone deacetylase enzyme in vitro using [3H]acetate-prelabeled chicken reticulocyte histones at 24 uM
In short: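 Maize HD2 purified by anion exchange, heparin/histone affinity and size exclusion chromatography. Enzyme incubated 30 min at 30 °C with [3H]acetate-prelabeled chicken reticulocyte core histones (1 mg/mL stock). Reaction stopped with HCl/acetate plus ethyl acetate, then centrifuged. Released [3H]acetic acid in the upper phase counted by liquid scintillation. Blank solvent served as negative control. Triple determinations.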

[9] = target: T2, Histone deacetylase HD2 (Zea mays); experiment: Ability to inhibit maize histone deacetylase enzyme in vitro using [3H]acetate-prelabeled chicken reticulocyte histones at 25.8 uM; in short: as §2
[10] = target: T2, Histone deacetylase HD2 (Zea mays); experiment: as §1; in short: as §2
[11] = target: T2, Histone deacetylase HD2 (Zea mays); experiment: Ability to inhibit maize histone deacetylase enzyme in vitro using [3H]acetate-prelabeled chicken reticulocyte histones at 23.3 uM; in short: as §2
[12] = target: T2, Histone deacetylase HD2 (Zea mays); experiment: Ability to inhibit maize histone deacetylase enzyme in vitro using [3H]acetate-prelabeled chicken reticulocyte histones at 21.7 uM; in short: as §2
[13] = target: T2, Histone deacetylase HD2 (Zea mays); experiment: Ability to inhibit maize histone deacetylase enzyme in vitro using [3H]acetate-prelabeled chicken reticulocyte histones at 23.9 uM; in short: as §2
[14] = target: T2, Histone deacetylase HD2 (Zea mays); conditions: 22.4 uM
[15] = target: T2, Histone deacetylase HD2 (Zea mays); conditions: 24.6 uM
[16] = target: T2, Histone deacetylase HD2 (Zea mays); experiment: Ability to inhibit maize histone deacetylase enzyme in vitro using [3H]acetate-prelabeled chicken reticulocyte histones at 22.6 uM; in short: as §2
[17] = target: T2, Histone deacetylase HD2 (Zea mays); experiment: Ability to inhibit maize histone deacetylase enzyme in vitro using [3H]acetate-prelabeled chicken reticulocyte histones at 30 uM; NI = No inhibition; in short: as §2
[18] = target: T2, Histone deacetylase HD2 (Zea mays); experiment: Ability to inhibit maize histone deacetylase enzyme in vitro using [3H]acetate-prelabeled chicken reticulocyte histones at 21.3 uM; in short: as §2
[19] = target: T2, Histone deacetylase HD2 (Zea mays); experiment: Ability to inhibit maize histone deacetylase enzyme in vitro using [3H]acetate-prelabeled chicken reticulocyte histones at 25.7 uM; in short: as §2
[20] = target: T2, Histone deacetylase HD2 (Zea mays); experiment: Ability to inhibit maize histone deacetylase enzyme in vitro using [3H]acetate-prelabeled chicken reticulocyte histones at 28.2 uM; in short: as §2
[21] = target: T2, Histone deacetylase HD2 (Zea mays); experiment: Ability to inhibit maize histone deacetylase enzyme in vitro using [3H]acetate-prelabeled chicken reticulocyte histones at 24.8 uM; in short: as §2
[22] = target: T2, Histone deacetylase HD2 (Zea mays); experiment: Ability to inhibit maize histone deacetylase enzyme in vitro using [3H]acetate-prelabeled chicken reticulocyte histones at 30 uM; No inhibition; in short: as §2
[23] = target: T2, Histone deacetylase HD2 (Zea mays); experiment: Ability to inhibit maize histone deacetylase enzyme in vitro using [3H]acetate-prelabeled chicken reticulocyte histones at 29 uM
In short: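 Maize HD2 purified by anion exchange, heparin/histone affinity and size exclusion chromatography. Enzyme incubated 30 min at 30 °C with [3H]acetate-prelabeled chicken reticulocyte core histones (1 mg/mL). Stopped with HCl/acetate, then extracted into ethyl acetate; released [3H]acetic acid in the upper phase counted by liquid scintillation. Triple determinations; blank solvent as negative control.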

[24] = target: T2, Histone deacetylase HD2 (Zea mays); conditions: 25 uM

Row | SMILES | pIC50 (Histone deacetylase HD2 [1]) | pIC50 (Histone deacetylase HD2 [2]) | further results
1 | Cn1cc(C(=O)CCCCCCCc2ccccc2)cc1/C=C/C(=O)NO | 6.68 | 6.68 | inhibition [3]: 96%
2 | Cn1cc(C(=O)/C=C/c2ccccc2)cc1/C=C/C(=O)NO | 6.00 | 6.00 | inhibition [4]: 95%
3 | Cn1cc(C(=O)c2ccccc2)cc1/C=C/C=C/C(=O)NO | 6.11 | 6.11 | inhibition [4]: 94%
4 | O=C(CCCCC[C@@H]1NC(=O)[C@H]2CCCCN2C(=O)[C@H](Cc2ccccc2)NC(=O)[C@H](Cc2ccccc2)NC1=O)C1CO1 (stereo partly specified) [TRAPOXIN A] (cyclo(FF[dPip][Aoe(9ξ)])) | 8.00 |  | 
5 | Cn1c(CC(=O)NO)ccc1C(=O)c1ccccc1 | 4.69 | 4.69 | inhibition [5]: 61.3%
6 | C/C(=C\c1cc(C(=O)Cc2ccccc2)cn1C)C(=O)NO | 5.85 | 5.85 | inhibition [6]: 95%
7 | C/C(=C\c1cc(C(=O)c2ccccc2)cn1C)C(=O)NO | 5.57 | 5.57 | inhibition [7]: 83%
8 | Cn1cc(C(=O)c2cccc3ccccc23)cc1/C=C/C(=O)NO | 6.84 | 6.84 | inhibition [8]: 93.6%
9 | CC/C(=C\c1cc(C(=O)c2ccccc2)cn1C)C(=O)NO |  |  | inhibition [9]: 37%; Log IC50 [10]: inactive
10 | Cn1cc(C(=O)CCCCc2ccccc2)cc1/C=C/C(=O)NO | 6.96 | 6.96 | inhibition [11]: 94%
11 | Cn1cc(C(=O)CCCCCCc2ccccc2)cc1/C=C/C(=O)NO | 6.58 | 6.58 | inhibition [12]: 95%
12 | Cn1cc(C(=O)/C=C/c2ccccc2)cc1/C=C/C=C/C(=O)NO | 5.00 | 5.00 | inhibition [13]: 66%
13 | Cn1cc(C(=O)Cc2ccccc2)cc1C=C(C(=O)NO)C(=O)NO | 6.70 | 6.70 | inhibition [14]: 91%
14 | Cn1cc(C(=O)CCCc2ccccc2)cc1/C=C/C(=O)NO | 6.89 | 6.89 | inhibition [15]: 94%
15 | Cn1cc(C(=O)CCCCCc2ccccc2)cc1/C=C/C(=O)NO | 7.15 | 7.15 | inhibition [16]: 97.2%
16 | Cn1cc(C(=O)c2ccccc2)cc1CC(=O)NO | 4.46 | 4.46 | 

Row | SMILES | pIC50 (Histone deacetylase HD2 [1]) | pIC50 (Histone deacetylase HD2 [2]) | further results
17 | Cn1cc(C(=O)c2ccccc2)cc1C=C(C(=O)O)C(=O)O |  |  | Log IC50 [10]: inactive; inhibition [17]: inactive
18 | Cn1cc(C(=O)C2(c3ccccc3)CC2)cc1/C=C/C(=O)NO | 7.00 | 7.00 | inhibition [18]: 94.2%
19 | CCCC(CCC)C(=O)O [VALPROATE SODIUM] | 3.89 |  | 
20 | Cn1cc(C(=O)CCc2ccccc2)cc1/C=C/C(=O)NO | 7.37 | 7.37 | inhibition [19]: 98%
21 | Cn1cc(C(=O)Cc2ccccc2)cc1CCC(=O)NO | 5.92 | 5.92 | inhibition [7]: 96%
22 | Cn1c(CC(=O)NO)ccc1C(=O)Cc1ccccc1 | 4.77 | 4.77 | inhibition [20]: 64.2%
23 | Cn1cc(C(=O)Cc2ccccc2)cc1/C=C/C=C/C(=O)NO | 5.83 | 5.83 | inhibition [21]: 89.8%
24 | CC/C(=C\c1cc(C(=O)/C=C/c2ccccc2)cn1C)C(=O)NO |  |  | Log IC50 [10]: inactive; inhibition [22]: inactive
25 | CC/C(=C\c1cc(C(=O)Cc2ccccc2)cn1C)C(=O)NO |  |  | Log IC50 [10]: inactive; inhibition [22]: inactive
26 | Cn1cc(C(=O)Cc2ccccc2)cc1/C=C/C(=O)NO | 7.00 | 7.00 | inhibition [23]: 96%
27 | Cn1cc(C(=O)C2CC2c2ccccc2)cc1/C=C/C(=O)NO (stereo unspecified) | 6.51 | 6.51 | inhibition [21]: 97.6%
28 | Cn1cc(C(=O)Cc2ccccc2)cc1CC(=O)NO | 4.97 | 4.97 | inhibition [20]: 62.8%
29 | C/C(=C\c1cc(C(=O)/C=C/c2ccccc2)cn1C)C(=O)NO | 5.89 | 5.89 | inhibition [24]: 96%
30 | Cn1cc(C(=O)Cc2ccccc2)cc1C=C(C(=O)O)C(=O)O |  |  | Log IC50 [10]: inactive; inhibition [22]: inactive
31 | Cn1cc(C(=O)c2ccccc2)cc1C=C(C(=O)NO)C(=O)NO | 4.18 | 4.18 | inhibition [11]: 22.7%
32 | Cn1cc(C(=O)c2ccc3ccccc3c2)cc1/C=C/C(=O)NO | 6.94 | 6.94 | inhibition [8]: 93.8%
